Here are results for 31 compounds from ChEMBL document CHEMBL4831487, “Fragment-based drug design targeting syntenin PDZ2 domain involved in exosomal release and tumour spread” (Eur J Med Chem, 2021).

Activity calls are given as the source filed them. The calls are words filed in the database; no cut-off is given here.

In assay [1] the target is Syntenin-1/Syndecan-2 (Homo sapiens) (UniProt O00560+P34741). Briefly: Inhibition of recombinant human full-length GST-tagged syntenin-1/Syndecan-2 complex interaction expressed in Escherichia coli ER2566 at 400 uM measured after 16 hrs by HTRF assay. In a few lines: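 GST-syntenin-1 full length expressed in E. coli ER2566 (0.4 mM IPTG, overnight at 30 °C), purified on GSTrap; HTRF binding to syndecan-2. Compounds at 400 μM, single well, plates spun then incubated 16 h at 4°C. Excitation 337 nm, emission 665/620 ratio; % inhibition from DMSO-only max and no-protein min signals.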
Background: Time-resolved FRET reads energy transfer from a long-lived donor to a nearby acceptor.

In assay [2] the target is T1, Syntenin-1/Syndecan-2 (Homo sapiens, UniProt O00560). Briefly: Inhibition of recombinant human full-length GST-tagged syntenin-1/Syndecan-2 complex interaction expressed in Escherichia coli ER2566 in presence of NP40 detergent measured after 16 hrs by HTRF assay. In outline: (§1)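 HTRF assay of E. coli ER2566-expressed GST-syntenin-1 full length binding to syndecan-2; serial DMSO dilutions of compound in triplicate, 16 h at 4°C after spin. 665/620 nm ratio (excitation 337 nm) converted to % inhibition versus DMSO-only and no-protein controls to derive IC50; for line 4, buffer contained 0.01% NP40.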
T1 sequence (O00560 whole entry): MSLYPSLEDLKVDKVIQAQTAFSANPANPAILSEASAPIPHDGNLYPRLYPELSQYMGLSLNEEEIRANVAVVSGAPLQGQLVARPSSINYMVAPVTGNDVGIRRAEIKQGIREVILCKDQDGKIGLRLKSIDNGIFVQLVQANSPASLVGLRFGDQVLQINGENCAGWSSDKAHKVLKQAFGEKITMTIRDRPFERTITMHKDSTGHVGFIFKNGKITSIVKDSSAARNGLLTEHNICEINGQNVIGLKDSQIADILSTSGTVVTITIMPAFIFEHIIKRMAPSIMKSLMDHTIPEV
T1 sequence (P34741 whole entry, further chain): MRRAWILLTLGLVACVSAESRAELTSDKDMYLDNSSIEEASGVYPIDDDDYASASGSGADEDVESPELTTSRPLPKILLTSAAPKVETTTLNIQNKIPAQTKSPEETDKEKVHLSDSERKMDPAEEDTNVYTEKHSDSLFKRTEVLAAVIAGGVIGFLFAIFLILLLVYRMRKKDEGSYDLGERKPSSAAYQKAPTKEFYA

The target of assay [3] is T1, Syntenin-1/Syndecan-2. The experiment in a line: Inhibition of recombinant human full-length GST-tagged syntenin-1/Syndecan-2 complex interaction expressed in Escherichia coli ER2566 measured after 16 hrs by HTRF assay. In a few lines:
as §1

For assay [4], the system named is MCF7. The experiment in a line: Down regulation of syntenin-1 level in human MCF7 cells at 100 uM measured after 16 hrs by Western blot analysis. In kind it is functional, cell-based. In outline:
(§2)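 MCF-7 cells (DMEM-F12, 10% FCS, 37°C, 5% CO2) treated at 100 μM or DMSO 0.2% vehicle for 16 h in medium with 10% exosome-depleted FCS. Exosomes isolated from medium by sequential centrifugation at 4 °C (500 g, 10,000 g, 100,000 g pellet, PBS wash); loading normalized to parent cell number. SDS-PAGE western blot; mean signal relative to vehicle, N independent experiments, one-way ANOVA with Tukey posttest.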
In general terms: In western blotting, separated proteins are transferred to a membrane and probed.

The test system of assay [5] is MCF7. The experiment in a line: Down regulation of flotillin-1 level in human MCF7 cells at 100 uM measured after 16 hrs by Western blot analysis. The class given is functional, cell-based. In outline:
as §2

By inhibition is commonly meant the relative decrease from the control value, in per cent. Consider `CC(C)[C@H](NC(=O)CSc1ccccc1)C(=O)O`, for which the inhibition in assay [1] came to 20%.

As for `O=C(CCOc1ccccc1)N[C@@H](Cc1ccccc1)C(=O)O`, in assay [1], the inhibition came out at 0%.

In the case of `CC(C)[C@H](NC(=O)CCCc1ccccc1)C(=O)O`, the inhibition in assay [1] amounted to 9%.

One may read the IC50 as the concentration that gives 50% inhibition. `CC(C)[C@H](NC(=O)CCSc1ccc(-c2ccc(OS(C)(=O)=O)cc2)cc1)C(=O)O`: the IC50 on Syntenin-1/Syndecan-2 [2] is 204 µM; at Syntenin-1/Syndecan-2 [3], 7.4 µM.

On to `O=C(CCSc1ccc(Cl)cc1)N[C@@H](Cc1ccccc1)C(=O)O`, for which the inhibition in assay [1] turned out to be 0%.

Consider `COCCOc1ccc(-c2ccc(SCCC(=O)N[C@H](C(=O)O)C(C)C)cc2)cn1`, for which, at Syntenin-1/Syndecan-2 [3], the IC50 was 112 µM.

As for `C[C@H](NC(=O)CSc1ccccc1)C(=O)O`, the inhibition in assay [1] worked out at 0%.

In the case of `CC(C)[C@H](NC(=O)COc1ccccc1)C(=O)O`, the inhibition in assay [1] was found to be 7%.

`CC(C)[C@H](NC(=O)CCOc1ccc(Cl)cc1)C(=O)O`: the inhibition in assay [1] is 31%.

On to `C[C@H](NC(=O)COc1ccc(Cl)cc1)C(=O)O`, for which the inhibition in assay [1] was 0%.

Take `CC(C)[C@H](NC(=O)CCSc1ccc(Cl)cc1)C(=O)O`: the IC50 on Syntenin-1/Syndecan-2 [2] came out at 45 µM; on Syntenin-1/Syndecan-2 [3], 33 µM. In addition, the result with MCF7 [4] was Active. Moreover, the outcome in the assay on MCF7 [5] was inactive. Also, the inhibition in assay [1] came to 94%.

As to `CC(C)[C@H](NC(=O)CCSc1ccc(-c2ccc(CNC(=O)OC(C)(C)C)cc2)cc1)C(=O)O`, on Syntenin-1/Syndecan-2 [3], the IC50 amounted to 69 µM.

For `CC(C)[C@H](NC(=O)CCSc1ccc(-c2cccc(CO)c2)cc1)C(=O)O`, on Syntenin-1/Syndecan-2 [3], the IC50 came to 96 µM.

For the compound `C[C@H](NC(=O)CCSc1ccccc1)C(=O)O`, in assay [1], the inhibition came out at 19%.

Take `CC(C)[C@H](NC(=O)CCSc1ccccc1)C(=O)O`: the inhibition in assay [1] came out at 76%.

For the compound `O=C(CCOc1ccc(Cl)cc1)N[C@@H](Cc1ccccc1)C(=O)O`, in assay [1], the inhibition stood at 1%.

Take `C[C@H](NC(=O)COc1ccccc1)C(=O)O`: in assay [1], the inhibition was determined as 0%.

On to `CC(C)[C@H](NC(=O)CCSc1ccc(-c2ccc(CCC(=O)O)cc2)cc1)C(=O)O`, for which the IC50 on Syntenin-1/Syndecan-2 [3] is more than 200 µM.

Take `CC(C)[C@H](NC(=O)COc1ccc(Cl)cc1)C(=O)O`: the inhibition in assay [1] worked out at 16%.

Consider `CC(C)[C@H](NC(=O)CSc1ccc(Cl)cc1)C(=O)O`, for which, at Syntenin-1/Syndecan-2 [2], the IC50 amounted to 864 µM. Besides, the inhibition in assay [1] worked out at 56%.

As to `C[C@H](NC(=O)CCSc1ccc(Cl)cc1)C(=O)O`, the inhibition in assay [1] is 56%.

As for `CC(=O)Nc1ccc(-c2ccc(SCCC(=O)N[C@H](C(=O)O)C(C)C)cc2)cn1`, the IC50 on Syntenin-1/Syndecan-2 [3] worked out at 177 µM.

For `CC(C)[C@H](NC(=O)CCSc1ccc(Br)cc1)C(=O)O`, the IC50 at Syntenin-1/Syndecan-2 [2] came out at 51 µM; at Syntenin-1/Syndecan-2 [3], 47 µM. For the same compound, in the assay on MCF7 [4], the result was Active. In the assay with MCF7 [5], the result was inactive.

Turning to `CC(C)[C@H](NC(=O)CCSc1ccc(-c2ccc(S(=O)(=O)N3CCCCC3)cc2)cc1)C(=O)O`, on Syntenin-1/Syndecan-2 [3], the concentration for half-maximal inhibition (IC50) is more than 200 µM.

For the compound `CC(C)[C@H](NC(=O)CCOc1ccccc1)C(=O)O`, the inhibition in assay [1] came to 0%.

For `O=C(CCSc1ccccc1)N[C@@H](Cc1ccccc1)C(=O)O`, the inhibition in assay [1] amounted to 0%.

Regarding `CC(C)[C@H](NC(=O)CCSc1ccc(-c2cccc(S(N)(=O)=O)c2)cc1)C(=O)O`, the IC50 on Syntenin-1/Syndecan-2 [3] came to 78 µM.

As for `CC(C)[C@H](NC(=O)CCSc1ccc(-c2cccc(O)c2)cc1)C(=O)O`, the IC50 on Syntenin-1/Syndecan-2 [3] is more than 200 µM.

Turning to `C[C@H](NC(=O)CSc1ccc(Cl)cc1)C(=O)O`, the inhibition in assay [1] came to 25%.

For `C[C@H](NC(=O)CCOc1ccccc1)C(=O)O`, the inhibition in assay [1] was 11%.

Turning to `C[C@H](NC(=O)CCOc1ccc(Cl)cc1)C(=O)O`, the inhibition in assay [1] was 6%.
